ChEMBL document CHEMBL4689842, “EUbOPEN Chemogenomics Library wave 1” (2021)

What was measured:
[1] = tested on: U2OS; assay: Incucyte cell viability with U2OS; type: toxicity, cell-based; settings: human, 10 µM, compound concentration 10 uM; further: filed as whole numbers so only -1 and 0 and 1 occur
[2] = tested on: U2OS; assay: Multiplex assay against U2OS; type: toxicity, cell-based; settings: human
Method in brief: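 Hoechst33342, BioTracker Green Microtubule Cytoskeleton Dye, MitoTracker Red and Annexin V Alexa Fluor 680 were added to live cells at seeding, and imaging on a CQ1 microscope at 37°C and 5% CO2 followed compound addition. Gating by CellPathfinder machine learning separated cells into Hoechst high-intensity objects or normal cells, then normal cells into healthy, pyknosed or fragmented nuclei, then pyknosed cells into mitotic or apoptotic. Per cents of healthy-nucleus cells are reported for the tubulin, mitochondrial-mass and membrane-permeability phenotypes.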

[3] = 12 h, 1 µM, compound concentration 1 uM, replicate 1
[4] = 12 h, 1 µM, compound concentration 1 uM, replicate 2
[5] = 12 h, 10 µM, compound concentration 10 uM, replicate 1
[6] = 12 h, 10 µM, compound concentration 10 uM, replicate 2
[7] = 24 h, 1 µM, compound concentration 1 uM, replicate 1
[8] = 24 h, 1 µM, compound concentration 1 uM, replicate 2
[9] = 24 h, 10 µM, compound concentration 10 uM, replicate 1
[10] = 24 h, 10 µM, compound concentration 10 uM, replicate 2
[11] = 48 h, 1 µM, compound concentration 1 uM, replicate 1
[12] = 48 h, 1 µM, compound concentration 1 uM, replicate 2
[13] = 48 h, 10 µM, compound concentration 10 uM, replicate 1
[14] = 48 h, 10 µM, compound concentration 10 uM, replicate 2

CC(C)N1CCC(C)(C)c2cc(C#Cc3ccc(C(=O)O)cc3)ccc21
Growth Rate ([1]; 0 h, replicate number 1, timepoint 0 hours): 0
Growth Rate ([1]; 6 h, replicate number 2, timepoint 6 hours): 0
Growth Rate ([1]; 12 h, replicate number 1, timepoint 12 hours): 1
Growth Rate ([1]; 18 h, replicate number 1, timepoint 18 hours): 1
Growth Rate ([1]; 24 h, replicate number 1, timepoint 24 hours): 1
Population Apoptotic (%) [2, 3]: 30%
Population Healthy Nuclei (%) [2, 3]: 74%
Population Hoechst High Intensity Objects (%) [2, 3]: 12%
Population Membrane Permeable-Phenotype (%) [2, 3]: 3%
Population Mitochondria Different-Phenotype (%) [2, 3]: 4%
Population Mitotic Cells (%) [2, 3]: 70%
Population Normal (%) [2, 3]: 88%
Population Pyknosed Nuclei (%) [2, 3]: 9%
Population Tubulin-Different-Phenotype (%) [2, 3]: 21%
Total Cell Count [2, 3]: 125
Population Apoptotic (%) [2, 4]: 20%
Population Fragmented Nuclei (%) [2, 4]: 16%
Population Healthy Nuclei (%) [2, 4]: 75%
Population Hoechst High Intensity Objects (%) [2, 4]: 13%
Population Membrane Permeable-Phenotype (%) [2, 4]: 6%
Population Mitochondria Different-Phenotype (%) [2, 4]: 15%
Population Mitotic Cells (%) [2, 4]: 80%
Population Normal (%) [2, 4]: 86%
Population Pyknosed Nuclei (%) [2, 4]: 8%
Population Tubulin-Different-Phenotype (%) [2, 4]: 20%
Total Cell Count [2, 4]: 69
Population Apoptotic (%) [2, 5]: 60%
Population Fragmented Nuclei (%) [2, 5]: 52%
Population Healthy Nuclei (%) [2, 5]: 43%
Population Hoechst High Intensity Objects (%) [2, 5]: 54%
Population Membrane Permeable-Phenotype (%) [2, 5]: 8%
Population Mitochondria Different-Phenotype (%) [2, 5]: 8%
Population Mitotic Cells (%) [2, 5]: 40%
Population Normal (%) [2, 5]: 45%
Population Pyknosed Nuclei (%) [2, 5]: 4%
Population Tubulin-Different-Phenotype (%) [2, 5]: 13%
Total Cell Count [2, 5]: 542
Population Apoptotic (%) [2, 6]: 0%
Population Fragmented Nuclei (%) [2, 6]: 55%
Population Healthy Nuclei (%) [2, 6]: 44%
Population Hoechst High Intensity Objects (%) [2, 6]: 71%
Population Membrane Permeable-Phenotype (%) [2, 6]: 4%
Population Mitochondria Different-Phenotype (%) [2, 6]: 14%
Population Mitotic Cells (%) [2, 6]: 0%
Population Normal (%) [2, 6]: 28%
Population Pyknosed Nuclei (%) [2, 6]: 0%
Population Tubulin-Different-Phenotype (%) [2, 6]: 28%
Total Cell Count [2, 6]: 327
Population Apoptotic (%) [2, 7]: 54%
Population Fragmented Nuclei (%) [2, 7]: 11%
Population Healthy Nuclei (%) [2, 7]: 80%
Population Hoechst High Intensity Objects (%) [2, 7]: 7%
Population Membrane Permeable-Phenotype (%) [2, 7]: 1%
Population Mitochondria Different-Phenotype (%) [2, 7]: 5%
Population Mitotic Cells (%) [2, 7]: 45%
Population Normal (%) [2, 7]: 92%
Population Pyknosed Nuclei (%) [2, 7]: 7%
Population Tubulin-Different-Phenotype (%) [2, 7]: 12%
Total Cell Count [2, 7]: 156
Population Apoptotic (%) [2, 8]: 50%
Population Fragmented Nuclei (%) [2, 8]: 18%
Population Healthy Nuclei (%) [2, 8]: 76%
Population Hoechst High Intensity Objects (%) [2, 8]: 4%
Population Membrane Permeable-Phenotype (%) [2, 8]: 3%
Population Mitochondria Different-Phenotype (%) [2, 8]: 10%
Population Mitotic Cells (%) [2, 8]: 50%
Population Normal (%) [2, 8]: 95%
Population Pyknosed Nuclei (%) [2, 8]: 5%
Population Tubulin-Different-Phenotype (%) [2, 8]: 18%
Total Cell Count [2, 8]: 81
Population Apoptotic (%) [2, 9]: 70%
Population Fragmented Nuclei (%) [2, 9]: 47%
Population Healthy Nuclei (%) [2, 9]: 49%
Population Hoechst High Intensity Objects (%) [2, 9]: 48%
Population Membrane Permeable-Phenotype (%) [2, 9]: 4%
Population Mitochondria Different-Phenotype (%) [2, 9]: 6%
Population Mitotic Cells (%) [2, 9]: 30%
Population Normal (%) [2, 9]: 51%
Population Pyknosed Nuclei (%) [2, 9]: 3%
Population Tubulin-Different-Phenotype (%) [2, 9]: 14%
Total Cell Count [2, 9]: 566
Population Apoptotic (%) [2, 10]: 100%
Population Fragmented Nuclei (%) [2, 10]: 49%
Population Healthy Nuclei (%) [2, 10]: 47%
Population Hoechst High Intensity Objects (%) [2, 10]: 66%
Population Membrane Permeable-Phenotype (%) [2, 10]: 3%
Population Mitochondria Different-Phenotype (%) [2, 10]: 3%
Population Mitotic Cells (%) [2, 10]: 0%
Population Normal (%) [2, 10]: 33%
Population Pyknosed Nuclei (%) [2, 10]: 2%
Population Tubulin-Different-Phenotype (%) [2, 10]: 26%
Total Cell Count [2, 10]: 352
Population Apoptotic (%) [2, 11]: 25%
Population Fragmented Nuclei (%) [2, 11]: 6%
Population Healthy Nuclei (%) [2, 11]: 90%
Population Membrane Permeable-Phenotype (%) [2, 11]: 3%
Population Mitochondria Different-Phenotype (%) [2, 11]: 5%
Population Mitotic Cells (%) [2, 11]: 75%
Population Pyknosed Nuclei (%) [2, 11]: 3%
Population Tubulin-Different-Phenotype (%) [2, 11]: 17%
Total Cell Count [2, 11]: 245
Population Apoptotic (%) [2, 12]: 33%
Population Fragmented Nuclei (%) [2, 12]: 14%
Population Healthy Nuclei (%) [2, 12]: 83%
Population Hoechst High Intensity Objects (%) [2, 12]: 6%
Population Membrane Permeable-Phenotype (%) [2, 12]: 4%
Population Mitochondria Different-Phenotype (%) [2, 12]: 9%
Population Mitotic Cells (%) [2, 12]: 66%
Population Normal (%) [2, 12]: 93%
Population Pyknosed Nuclei (%) [2, 12]: 2%
Population Tubulin-Different-Phenotype (%) [2, 12]: 20%
Total Cell Count [2, 12]: 122
Population Apoptotic (%) [2, 13]: 30%
Population Fragmented Nuclei (%) [2, 13]: 38%
Population Healthy Nuclei (%) [2, 13]: 57%
Population Hoechst High Intensity Objects (%) [2, 13]: 38%
Population Membrane Permeable-Phenotype (%) [2, 13]: 1%
Population Mitochondria Different-Phenotype (%) [2, 13]: 10%
Population Mitotic Cells (%) [2, 13]: 69%
Population Normal (%) [2, 13]: 61%
Population Pyknosed Nuclei (%) [2, 13]: 3%
Population Tubulin-Different-Phenotype (%) [2, 13]: 12%
Total Cell Count [2, 13]: 653
Population Apoptotic (%) [2, 14]: 100%
Population Fragmented Nuclei (%) [2, 14]: 44%
Population Healthy Nuclei (%) [2, 14]: 55%
Population Hoechst High Intensity Objects (%) [2, 14]: 57%
Population Membrane Permeable-Phenotype (%) [2, 14]: 2%
Population Mitochondria Different-Phenotype (%) [2, 14]: 8%
Population Mitotic Cells (%) [2, 14]: 0%
Population Normal (%) [2, 14]: 42%
Population Pyknosed Nuclei (%) [2, 14]: 0%
Population Tubulin-Different-Phenotype (%) [2, 14]: 28%
Total Cell Count [2, 14]: 411
